Compound activity deposited in PubChem by The Scripps Research Institute Molecular Screening Center.
Rows were chosen to be rich in hits. Some 2.5% of all compounds tested hit in one or more screens of this group.
GSTO1 inh – inhibitors of recombinant GSTO1, primary screen, counter-screen for RBBP9 inhibitor project, biochemical, fluorescence polarization; Glutathione S-transferase omega-1 (Homo sapiens), P78417; 1.1% of 300,000 active; activity-based probe fluorescence polarization; inhibition, % at 5.96 µM;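 active = inhibition above the campaign mean inhibition plus 3 SD, cut at about 35% in these data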;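 note: 0% = GSTO1-1 with DMSO and 100% = wells lacking GSTO1-1 enzyme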
Target sequence (P78417 whole entry, looked up): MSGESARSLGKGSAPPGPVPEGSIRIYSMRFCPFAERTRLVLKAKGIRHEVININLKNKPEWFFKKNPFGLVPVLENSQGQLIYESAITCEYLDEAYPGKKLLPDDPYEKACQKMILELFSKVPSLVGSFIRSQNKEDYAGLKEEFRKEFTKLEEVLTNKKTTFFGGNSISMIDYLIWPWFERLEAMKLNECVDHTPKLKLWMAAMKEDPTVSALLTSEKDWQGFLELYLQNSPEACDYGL
PRMT1 FP inh – PRMT1 methyltransferase inhibitors, primary screen, biochemical, fluorescence polarization; Protein arginine N-methyltransferase 1 (Homo sapiens), Q99873; recombinant PRMT1, activity-based probe fluorescence polarization; inhibition, % at 2.79 µM; 1.3% of 370,000 active; AID 652257, 2013;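 active = inhibition above about 21% made by adding two undisclosed values, limit read from the data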
Target sequence (Q99873 whole entry, looked up): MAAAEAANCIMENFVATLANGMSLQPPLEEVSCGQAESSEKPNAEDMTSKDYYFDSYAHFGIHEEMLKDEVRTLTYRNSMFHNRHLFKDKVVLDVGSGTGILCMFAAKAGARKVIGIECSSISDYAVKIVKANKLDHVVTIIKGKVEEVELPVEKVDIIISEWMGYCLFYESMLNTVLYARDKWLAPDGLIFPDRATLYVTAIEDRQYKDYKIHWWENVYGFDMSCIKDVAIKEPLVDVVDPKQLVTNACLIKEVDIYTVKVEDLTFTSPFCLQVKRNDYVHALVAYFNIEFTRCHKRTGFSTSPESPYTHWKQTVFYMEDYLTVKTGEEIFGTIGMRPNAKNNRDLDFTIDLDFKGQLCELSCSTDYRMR
PAD4 FP inh – human PAD4 inhibitors, primary screen, biochemical, fluorescence polarization, 1536-well format | Protein-arginine deiminase type-4 (Homo sapiens), Q9UM07 | recombinant PAD4, RCA probe fluorescence polarization | inhibition, % at 6.36 µM | 0.41% of 330,000 active | AID 485272, 2010;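 active = percent inhibition above a cutoff equal to the mean of all tested compounds plus 3 SD, cut at about 15% in these data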;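 note: 0% = PAD4 with RCA probe and DMSO and 100% = probe without PAD4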
TDP2 absorb – human TDP2 enzyme inhibitors, primary screen, biochemical, epi absorbance, recombinant enzyme; Tyrosyl-DNA phosphodiesterase 2 (Homo sapiens), O95551; T5PNP hydrolysis, p-nitrophenol absorbance 415 nm; inhibition, % at 12.8 µM; 0.34% of 370,000 active;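 active = inhibition above the mean of all tested compounds plus 3 SD, set per campaign, cut at about 25% in these data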;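 note: 0% = DMSO with enzyme and 100% = buffer with substrate but no TDP2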
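Material: recombinant human TDP2; quantity: TDP2 enzyme at 120 nM final; medium: Tris-HCl pH 7.5 with MgCl2; compound: single concentration, 12.8 µM nominal, with 1% DMSO; incubation: 2 h enzyme incubation at 37 °C; signal: epi absorbance; measure: percent inhibition; benchmarks: high control without enzyme, low control DMSO plus TDP2; repeats: singlicate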
Fh CTSL1 inh – Fasciola hepatica cathepsin L1 inhibitors, primary screen, counter-screen for PFM18AAP inhibitor project, biochemical, QFRET, fluorogenic peptide substrate; recombinant F. hepatica cathepsin L1, Z-Leu-Arg-MCA fluorescence; inhibition, % at 5.96 µM; 0.49% of 300,000 active;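 active = inhibition above the mean of all tested compounds plus 3 SD, set per screening campaign, cut at about 17% in these data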;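 note: 0% = plate median of test compound wells and 100% = 1 µM Z-Phe-Ala-diazomethylketone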
PRMT1 confirm – PRMT1 methyltransferase inhibitors, confirmation, biochemical, fluorescence polarization, triplicate; 42% of 3,300 active; inhibition, % at 2.79 µM; recombinant His-PRMT1, activity-based probe fluorescence polarization; shares compounds with PRMT1 FP inh;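 active = mean inhibition across replicates above the hit cutoff derived for the earlier primary screen, cut at about 22% in these data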
Starred values were filed as active, the others as inactive.

How did CCc1ccc(CNCC(=O)N2CCC3(CC2)OCCO3)s1 do in these assays?
PRMT1 FP inh: -6.4; TDP2 absorb: -5.8

Results for CNc1oc(C)nc1S(=O)(=O)c1ccccc1 ?
GSTO1 inh: 1.5; PRMT1 FP inh: 1.6; PAD4 FP inh: 4.9; TDP2 absorb: -4.3; Fh CTSL1 inh: 2.0

What do the screens show for `CCOC(=O)c1c(C)nc(C)c(C(=O)OCC)c1-c1ccccc1`?
GSTO1 inh: 0.5; PAD4 FP inh: 0.9; Fh CTSL1 inh: 2.8

What do the screens show for `COC(=O)[C@@]1(Cc2ccccc2)[C@H]2C(=O)N(Cc3ccccc3)C(=O)[C@H]2[C@H]2CN=C(SCC(=O)c3ccccc3)N21`?
PRMT1 FP inh: 17.9; PAD4 FP inh: 3.6; TDP2 absorb: -1.7

What do the screens show for `CCOC(=O)CC[C@H]1CC[C@]2(CCCN(C(=O)c3cccnc3)C2)O1`?
PRMT1 FP inh: -1.0; TDP2 absorb: 7.1

How did Cn1c(SCC(=O)Nc2ccc3[nH]c(=O)[nH]c3c2)nnc1-c1ccccc1 do in these assays?
GSTO1 inh: -1.2; PRMT1 FP inh: 2.1; PAD4 FP inh: -1.7; TDP2 absorb: -4.7; Fh CTSL1 inh: 0.0

What do the screens show for `O=C(CCSC1=NCCCN1)c1ccc(F)cc1`?
PRMT1 FP inh: 30.9*; TDP2 absorb: -5.4; PRMT1 confirm: 47.4*

Results for Nc1ccc2cc3[nH]c4cc(N)ccc4c3nc2c1 ?
PRMT1 FP inh: 155.9*; TDP2 absorb: 5.9; PRMT1 confirm: -40.9

Results for COC(=O)[C@]12C[C@H](CC(=O)N3CCC(c4ccccc4)CC3)C(=O)N(CCc3ccc(OC)c(OC)c3)C1=C[C@H](C(C)C)O[C@@H]2C1CC1 ?
PRMT1 FP inh: 2.6; TDP2 absorb: 6.0

Results for O=C(O)C(Cc1ccccc1)N1C(=O)/C(=C/c2cccnc2)SC1=S (centres undefined) ?
GSTO1 inh: 14.1; PRMT1 FP inh: 26.2*; PAD4 FP inh: 0.8; TDP2 absorb: -3.2; Fh CTSL1 inh: 1.7; PRMT1 confirm: 4.5

Results for Oc1ccc(Br)cc1C=Nc1ccc(Cl)cc1 ?
GSTO1 inh: 0.7; PRMT1 FP inh: 0.9; PAD4 FP inh: -2.8; TDP2 absorb: 10.5; Fh CTSL1 inh: -4.2

What do the screens show for `O=S1(=O)c2ccc(N3CCSCC3)cc2Oc2ccccc2CN1Cc1cn(Cc2ccc(Cl)cc2)nn1`?
PRMT1 FP inh: -1.6; TDP2 absorb: 5.5

Results for CCOC(=O)C1=CC[C@@H](c2ccccc2)N(S(=O)(=O)c2ccc(C)cc2)[C@H]1C#N ?
PRMT1 FP inh: 27.5*; TDP2 absorb: -2.8; PRMT1 confirm: 22.3*

What do the screens show for `CCOc1ccc(-n2c(SCC(=O)Nc3ccc(S(=O)(=O)Nc4nccs4)cc3)nnc2-c2ccco2)cc1`?
PRMT1 FP inh: 6.0; TDP2 absorb: -5.2

How did COc1cc(NC(=O)OCc2ccccc2)c2ncccc2c1 do in these assays?
PRMT1 FP inh: 5.4; TDP2 absorb: 3.1

What do the screens show for `CC[C@@]1(O)C(=O)OCc2c1cc1n(c2=O)Cc2cc3c(CN(C)C)c(O)ccc3nc2-1`?
GSTO1 inh: 5.9; PRMT1 FP inh: 106.8*; PAD4 FP inh: 1.0; TDP2 absorb: 2.2; Fh CTSL1 inh: -10.0; PRMT1 confirm: 108.8*

How did Cc1ccc(CSc2ccc(-c3ccco3)nn2)cc1 do in these assays?
GSTO1 inh: -0.3; PRMT1 FP inh: 32.5*; PAD4 FP inh: -2.1; TDP2 absorb: -7.5; Fh CTSL1 inh: 3.5; PRMT1 confirm: 7.1

How did COc1cc(OC)c(C2CC(=O)N3CN(c4ccccc4C)CSC3=C2C#N)cc1OC (centres undefined) do in these assays?
GSTO1 inh: 36.0*; PRMT1 FP inh: 29.3*; PAD4 FP inh: -20.7; TDP2 absorb: -3.2; Fh CTSL1 inh: 30.8*; PRMT1 confirm: 80.1*

What do the screens show for `C/C=C/Cn1c(SCc2ccc(C)cc2)nc2c1c(=O)[nH]c(=O)n2C`?
GSTO1 inh: -7.5; PRMT1 FP inh: 11.0; PAD4 FP inh: -3.7; TDP2 absorb: 1.9; Fh CTSL1 inh: 1.3

What do the screens show for `COc1ccccc1NC(=O)CSC1=NCCN1`?
GSTO1 inh: 2.9; PRMT1 FP inh: 30.9*; PAD4 FP inh: 13.7; TDP2 absorb: -1.8; Fh CTSL1 inh: 0.7; PRMT1 confirm: 20.9

How did Cc1cc(C(=O)Nc2ccc(Nc3ccccc3)cc2)ccc1[N+](=O)[O-] do in these assays?
GSTO1 inh: 6.7; PRMT1 FP inh: 28.1*; PAD4 FP inh: -1.1; TDP2 absorb: 6.7; Fh CTSL1 inh: -10.7; PRMT1 confirm: 6.1

Results for COc1ccc(OC)c(NC(=O)CS(=O)(=O)c2cn(CC(=O)N3CCOCC3)c3ccccc23)c1 ?
GSTO1 inh: 1.6; PRMT1 FP inh: -0.4; PAD4 FP inh: -0.9; TDP2 absorb: -7.3; Fh CTSL1 inh: 1.5

Results for COC(=O)[C@]12C[C@H](CC(=O)NCCC(C)C)C(=O)N(CCc3ccc(OC)c(OC)c3)C1=C[C@H](C(C)C)O[C@@H]2C1CC1 ?
PRMT1 FP inh: -1.6; TDP2 absorb: -4.7

What do the screens show for `CCCCc1c(O)nc(SCC(=O)Nc2cccc3ccccc23)n(-c2ccccc2OC)c1=O`?
GSTO1 inh: -1.3; PRMT1 FP inh: 42.0*; PAD4 FP inh: -2.9; TDP2 absorb: -15.5; Fh CTSL1 inh: 4.0; PRMT1 confirm: 23.4*

What do the screens show for `Cc1ccc(OCC(=O)Sc2ccc(C)cc2)cc1`?
GSTO1 inh: 2.0; PRMT1 FP inh: 20.1; PAD4 FP inh: -2.9; TDP2 absorb: -8.5; Fh CTSL1 inh: -12.8

What do the screens show for `O=C(O)c1ccc(NS(=O)(=O)c2ccc3c(c2)C2C=CCC2C(c2ccccc2F)N3)cc1` (centres undefined)?
PRMT1 FP inh: 47.3*; TDP2 absorb: 13.3; PRMT1 confirm: 13.0

How did O=C(CC(Nc1ccc(F)cc1)C(=O)OCC(=O)c1cccs1)c1ccccc1 (centres undefined) do in these assays?
GSTO1 inh: 1.7; PRMT1 FP inh: 29.4*; PAD4 FP inh: -0.8; TDP2 absorb: 14.4; Fh CTSL1 inh: -1.2; PRMT1 confirm: 11.6

What do the screens show for `NNc1nc2sc3c(c2c(=O)[nH]1)CCc1ccccc1-3`?
GSTO1 inh: 2.5; PRMT1 FP inh: 60.6*; PAD4 FP inh: -5.3; TDP2 absorb: 5.5; Fh CTSL1 inh: 0.5; PRMT1 confirm: 4.5

Results for CCOc1ccc(CC(=O)NCc2ccc3c(c2)cc(C)n3C)cc1 ?
GSTO1 inh: 8.8; PRMT1 FP inh: 2.5; PAD4 FP inh: -0.3; TDP2 absorb: -10.7; Fh CTSL1 inh: 3.0

What do the screens show for `Cc1ccc(S(=O)(=O)CCCS(=O)(=O)c2ccc(C)cc2)cc1`?
GSTO1 inh: 0.8; PRMT1 FP inh: 2.1; PAD4 FP inh: -2.8; TDP2 absorb: 10.4; Fh CTSL1 inh: -0.3

What do the screens show for `COC(=O)C(NC(C)=O)(Nc1ccccn1)C(F)(F)F` (centres undefined)?
GSTO1 inh: 8.5; PRMT1 FP inh: -6.1; PAD4 FP inh: 0.6; TDP2 absorb: -3.9; Fh CTSL1 inh: 0.0
